In publication PMC5372383 (Nature, 2017):

Tests used:
HeLa cells = test: JQ1 proliferation in HeLa cells; format: cell-based, human; conditions: GFP, AF9 or ENL sgRNAs, n = 5
Method in brief: (§1)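 HeLa and U2OS cells were kept in DMEM with 10% FBS, 2 mM L-glutamine, penicillin/streptomycin and plasmocin. They were transduced with GFP, AF9 or ENL sgRNAs by spin infection at 1500 rcf, 35°C for 90 min, then selected or sorted 48 h after infection. Cells were treated with JQ1, and viability was measured by CellTiter-Glo luminescence.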

MOLM-13 cells = test: JQ1 proliferation / viability; format: cell-based, human; conditions: MOLM-13, sgRNA depletion; proliferation normalized to DMSO, n = 5
Method in brief: (§2)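 MLL-rearranged leukaemia lines were grown in RPMI with 10% FBS, 2 mM L-glutamine, penicillin/streptomycin and plasmocin. Cells were transduced with sgRNAs (MOLM-13) or shNT/shENL shRNAs (panel) by spin infection (1500 rcf, 35°C, 90 min), then selected or sorted 48 h post infection. They were exposed to JQ1 or DMSO, and viability was read by CellTiter-Glo luminescence. MOLM-13 proliferation was normalised to DMSO.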

leukaemia cell lines = format: cell-based, human; conditions: shENL vs shNT, MLL-rearranged leukaemia cells, n = 3
Method in brief: as §2

iCas9-MOLM-13 cells = test: RNA-seq of JQ1-treated iCas9-MOLM-13 cells; format: cell-based, human; conditions: iCas9-MOLM-13, 50 nM JQ1 24 h vs DMSO
U2OS cells = test: JQ1 proliferation in U2OS cells; format: cell-based, human; conditions: GFP, AF9 or ENL sgRNAs, n = 5
Method in brief: as §1

[1] = biological target: ENL YEATS mutants (alanine mutation of the “R-Kac”-binding residues), ITC; test: ITC

Molecule | JQ1 sensitivity on ENL silencing, HeLa (HeLa cells) | sensitivity to JQ1 on depletion of ENL or other SEC components (MOLM-13 cells) | JQ1 sensitivity on ENL silencing (leukaemia cell lines) | JQ1-induced transcriptional changes on ENL depletion, including MYC (iCas9-MOLM-13 cells) | JQ1 sensitivity on ENL silencing, U2OS (U2OS cells) | fold affinity drop against the wild type [1] [fold]
Cc1sc2c(c1C)C(c1ccc(Cl)cc1)=N[C@@H](CC(=O)OC(C)(C)C)c1nnc(C)n1-2 [JQ1] | not in HeLa | sensitized MOLM-13 cells | Increased JQ1 sensitivity | markedly enhanced JQ1-induced transcriptional changes | not in HeLa or U2OS cells | –
H3_(17–28)K27ac peptide (from UniProt P68431 18-29) | – | – | – | – | – | 2.3
